ChEMBL document CHEMBL3813673, “Bistacrine derivatives as new potent antimalarials” (Bioorg Med Chem, 2016)

Tests used:
[1] = tested on: Plasmodium falciparum; assay: Antimalarial activity against chloroquine-sensitive ring-stage Plasmodium falciparum 3D7 assessed as parasite viability after 72 hrs by malstat assay; type: functional, organism-based; details: 3D7, 72 h
In short: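 P. falciparum 3D7: synchronized ring stages plated at 1% parasitemia with compounds dissolved in DMSO; 0.5% DMSO as negative control. Cultured in triplicate for 72 h, then viability read by Malstat assay (parasite lactate dehydrogenase activity). Each compound tested twice; IC50 and standard deviation calculated.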

[2] = Reversible inhibition of recombinant Plasmodium falciparum falcipain 2 assessed as hydrolysis of Cbz-Phe-Arg-AMC measured after 10 mins by spectrofluorometric method
In short: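 Substrate added to buffer containing falcipain-2 and a range of inhibitor concentrations. Fluorescence (ex 380, em 460 nm) followed over 10 min, in duplicate. Slopes (ΔF/min) of the progress curves plotted against inhibitor concentration; IC50 obtained by nonlinear regression.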

[3] = Cytotoxicity against mouse J774.1 cells after 24 hrs by AlamarBlue based cytotoxicity assay; type: cell-based; details: J774.1, 24 h
In short: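 Compounds dissolved in DMSO and serially diluted. Cells incubated with them at 37 °C, 5% CO2 for 24 h. AlamarBlue solution then added and plates incubated for a further 24 and 48 h.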

[4] = tested on: Plasmodium falciparum; assay: Antimalarial activity against chloroquine-resistant Plasmodium falciparum Dd2 assessed as parasite viability after 72 hrs by malstat assay; type: functional, organism-based; details: Dd2, 72 h
[5] = Selectivity index, ratio of IC50 for mouse J774.1 cells to IC50 for chloroquine-sensitive ring-stage Plasmodium falciparum 3D7; type: toxicity; details: read-out: Ratio IC50
[6] = tested on: Plasmodium falciparum; assay: Inhibition of recombinant Plasmodium falciparum falcipain 2 assessed as hydrolysis of Cbz-Phe-Arg-AMC measured after 5 mins at 20 uM by spectrofluorometric method
In short: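 Recombinant falcipain-2 with Cbz-Phe-Arg-AMC substrate in 50 mM sodium acetate, pH 5.5, with 5 mM EDTA and 200 mM NaCl. Released AMC read by fluorescence (ex 380 nm, em 460 nm). Single-concentration screen; compounds giving over 35% inhibition went on to kinetic assays. Run twice.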

[7] = Inhibition of beta-hematin formation; type: physicochemical
In short: (§1)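 Heme–pyridine complex absorbance, which obeys Lambert–Beer's law, used to quantify free heme in heme/hemozoin mixtures and so judge inhibition of β-hematin formation. Chloroquine served as positive control and DMSO as negative control.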

[8] = Inhibition of beta-hematin formation in acetate solution at pH 4.5 measured after 60 mins by pyridine-based spectrophotometric assay; type: physicochemical; in short: as §1
[9] = Selectivity index, ratio of IC50 for mouse J774.1 cells to IC50 for ring-stage Plasmodium falciparum Dd2; type: toxicity; details: read-out: Ratio IC50

SMILES | IC50 [1] [nM] | IC50 [2] [nM] | IC50 [3] [nM] | IC50 [4] [nM] | selectivity ratio [5] | inhibition [6] [%] | IC50 [7] [equiv] | IC50 [8] [equiv] | selectivity ratio [9]
COc1ccc2nc3c(c(NCCCCCCCCCNc4c5c(nc6ccc(OC)cc46)CCCC5)c2c1)CCCC3 | 110 | 14900 | 1700 | 160 | 15 | 62.2 |  |  | 
Nc1c2c(nc3ccccc13)CCCC2 [TACRINE] | 12500 |  | > 100000 |  |  |  |  |  | 
CCN(CC)CCCC(C)Nc1ccnc2cc(Cl)ccc12 (stereo unspecified) [CHLOROQUINE] |  |  | 18400 |  |  |  | 3.01 | 1.91 | 
CC1CCc2c(nc3ccc([N+](=O)[O-])cc3c2NCCCCCCNc2c3c(nc4ccc([N+](=O)[O-])cc24)CC(C)CC3)C1 (stereo unspecified) | 20 | 5200 | 25000 |  | 1250 | 56.7 |  |  | 
CC1(C)CCc2c(nc3ccc([N+](=O)[O-])cc3c2NCCCCCCNc2c3c(nc4ccc([N+](=O)[O-])cc24)CC(C)(C)CC3)C1 | 40 |  | 7900 |  | 198 |  |  |  | 
CCCC1CCc2nc3ccccc3c(N)c2C1 (stereo unspecified) | 1520 |  | 43000 |  |  |  |  |  | 
CC1(C)CCc2c(nc3cc(Cl)ccc3c2NCCCCCCNc2c3c(nc4cc(Cl)ccc24)CC(C)(C)CC3)C1 | 30 |  | 1500 |  | 50 |  |  |  | 
Clc1ccc2c(NCCCCCCNc3c4c(nc5cc(Cl)ccc35)CCCC4)c3c(nc2c1)CCCC3 | 20 | 17300 | 1800 |  | 90 | 36.9 |  |  | 
CCOC1CCc2nc3cc(Cl)ccc3c(NCCCCCCCCCNc3c4c(nc5cc(Cl)ccc35)CCC(OCC)C4)c2C1 (stereo unspecified) | 200 |  | 1740 | 160 | 9 | 25 |  |  | 
CC1CCc2nc3cc(Cl)ccc3c(NCCCCCCNc3c4c(nc5cc(Cl)ccc35)CCC(C)C4)c2C1 (stereo unspecified) | 30 |  | 7800 |  | 260 |  |  |  | 
c1ccc2c(NCCCCCCCCNc3c4c(nc5ccccc35)CCCC4)c3c(nc2c1)CCCC3 | 110 | 17100 | 1900 | 300 | 17.3 | 34.4 |  |  | 6.33
Cc1ccc2nc3c(c(N)c2c1)CCCC3 | 2040 |  | 44300 |  |  |  |  |  | 
c1ccc2c(NCCCCCCCNc3c4c(nc5ccccc35)CCCC4)c3c(nc2c1)CCCC3 | 70 |  | 1900 | 220 | 27.1 |  |  |  | 8.64
Nc1c2c(nc3ccc(Cl)cc13)CCCC2 | 4020 |  | 43200 |  |  |  |  |  | 
Nc1c2c(nc3ccc([N+](=O)[O-])cc13)CCCC2 | 3230 |  | 44600 |  |  |  |  |  | 
CC1CCc2c(nc3cc(Cl)ccc3c2NCCCCCCNc2c3c(nc4cc(Cl)ccc24)CC(C)CC3)C1 (stereo unspecified) | 50 |  | 1500 |  | 30 |  |  |  | 
CC1(C)CCc2c(nc3ccccc3c2NCCCCCCNc2c3c(nc4ccccc24)CC(C)(C)CC3)C1 | 30 |  | 1800 |  | 60 |  |  |  | 
c1ccc2c(NCCCCCCNc3c4c(nc5ccccc35)CCCC4)c3c(nc2c1)CCCC3 | 100 |  | 2970 |  | 29.7 |  |  |  | 
CCCC1CCc2nc3ccc(Cl)cc3c(N)c2C1 (stereo unspecified) | 210 |  | 8400 |  |  |  |  |  | 
c1ccc2c(NCCCCCCCCCCNc3c4c(nc5ccccc35)CCCC4)c3c(nc2c1)CCCC3 | 110 |  | 1800 | 140 | 16.4 |  |  |  | 12.9
c1ccc2c(NCCCCCNc3c4c(nc5ccccc35)CCCC4)c3c(nc2c1)CCCC3 | 630 |  | 1800 | 550 | 2.86 |  |  |  | 3.27
